According to ChEMBL document CHEMBL1151760, “Novel high-affinity and selective biaromatic 4-substituted gamma-hydroxybutyric acid (GHB) analogues as GHB ligands: design, synthesis, and binding studies” (J Med Chem, 2008):

How the values were obtained:
[1] = biological target: GHB high-affinity binding site (Rattus norvegicus); test: Displacement of [3H]NCS-382 from GHB high-affinity binding site in rat brain homogenate
[2] = Displacement of [3H]muscimol from GABAA receptor in rat brain synaptic membranes; format: cell membranes, Membrane
Method in brief: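 Washed synaptic membranes from adult male Sprague-Dawley rat cortex and central hemispheres in 50 mM Tris-HCl pH 7.4. 100 µg protein was incubated with 5 nM [3H]muscimol and 0.1 mM displacer at 0 °C for 60 min. Nonspecific binding was set with 1 mM GABA. Bound counts were read by filtration and scintillation. Triplicates, at least two independent experiments.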

[3] = Displacement of [3H]GABA from GABAB receptor in rat brain synaptic membranes; format: cell membranes, Membrane
Method in brief: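 Adult male Sprague-Dawley rat cortex and central hemisphere synaptic membranes, thawed and washed four times by homogenization in 50 mM Tris-HCl pH 7.4 and 48000g spins at 4 °C. 200 µg protein was incubated with 5 nM [3H]GABA, 40 µM isoguvacine to saturate GABAA sites, and 0.1 mM displacer in Tris-HCl with 2.5 mM CaCl2, pH 7.4, for 45 min at 25 °C. Nonspecific binding was set with 0.1 mM baclofen. Bound counts were read by filtration and scintillation.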

Compound | Ki [1] | pKi [1] | IC50 [2] | IC50 [3]
O=C(O)CCC(=O)c1ccc(Cc2ccccc2)cc1 | 15000 nM | 4.83 |  | 
O=C(O)CCC(=O)c1ccc(CCc2ccccc2)cc1 | 8800 nM | 5.07 |  | 
O=C([O-])CCC(O)c1ccc(/C=C/c2ccccn2)cc1.[Li+] (stereo unspecified) | 230 nM | 6.67 |  | 
O=C([O-])CCC(O)c1ccc(/C=C/c2cccc(Cl)c2)cc1.[Li+] (stereo unspecified) | 79 nM | 7.11 |  | 
COc1ccc(/C=C/c2ccc(C(O)CCC(=O)[O-])cc2)cc1.[Li+] (stereo unspecified) | 180 nM | 6.75 |  | 
O=C([O-])CCC(O)c1ccc(/C=C/c2ccncc2)cc1.[Li+] (stereo unspecified) | 340 nM | 6.49 |  | 
Cc1ncsc1/C=C/c1ccc(C(O)CCC(=O)[O-])cc1.[Li+] (stereo unspecified) | 250 nM | 6.62 |  | 
O=C(O)CCCc1ccc(CCc2ccccc2)cc1 | 1200 nM | 6.01 |  | 
O=C([O-])CCC(O)c1ccc(/C=C/c2ccccc2)cc1.[Li+] (stereo unspecified) | 160 nM | 6.79 | > 100000 nM | > 100000 nM
O=C([O-])CCC(O)c1ccc(/C=C/c2ccccc2Cl)cc1.[Li+] (stereo unspecified) | 54 nM | 7.28 |  | 
O=C(O)CCC(=O)c1ccc(Br)cc1 | 17000 nM | 4.61 |  | 
O=C([O-])CC[C@H](O)c1ccc(OCc2ccccc2I)cc1.[Li+] | 220 nM | 6.66 |  | 
O=C(O)CCC(O)c1ccc(OCc2cccc(Br)c2)cc1 (racemic) | 51 nM | 7.32 |  | 
O=C([O-])CCC(O)c1ccc(OCc2ccccc2F)cc1.[Li+] (racemic) | 41 nM | 7.39 |  | 
O=C([O-])CCC(O)c1ccc(OCc2ccco2)cc1.[Li+] (racemic) | 200 nM | 6.72 |  | 
O=C([O-])CCC(O)c1ccc(OCc2ccc(Br)cc2)cc1.[Li+] (racemic) | 34 nM | 7.48 |  | 
O=C([O-])CCC(O)c1ccc(OCc2ccc(F)cc2)cc1.[Li+] (racemic) | 93 nM | 7.03 |  | 
O=C([O-])CCC(O)c1ccc(OCc2cccs2)cc1.[Li+] (racemic) | 96 nM | 7.03 |  | 
O=C([O-])CCC(O)c1ccc(OCc2cccc(F)c2)cc1.[Li+] (racemic) | 63 nM | 7.22 |  | 
O=C([O-])CCC(O)c1ccc(-c2ccccc2)cc1.[Li+] (racemic) | 440 nM | 6.36 |  | 
O=C([O-])CCC(O)c1ccc(Cc2ccccc2)cc1.[Li+] (racemic) | 120 nM | 6.94 |  | 
O=C([O-])CCC(O)c1ccc(CCc2ccccc2)cc1.[Li+] (racemic) | 75 nM | 7.13 | > 100000 nM | > 100000 nM
O=C([O-])CCC(O)c1ccc(OCc2ccccc2Br)cc1.[Li+] (racemic) | 53 nM | 7.28 |  | 
O=C([O-])CCC(O)c1ccc(OCc2ccccc2)cc1.[Li+] (racemic) | 110 nM | 6.96 | > 100000 nM | > 100000 nM
O=C([O-])CCC(O)c1ccc(OCc2cccc(I)c2)cc1.[Li+] (racemic) | 75 nM | 7.12 |  | 
O=C([O-])CCC(O)c1ccc(OCc2ccc(I)cc2)cc1.[Li+] (racemic) | 62 nM | 7.21 |  | 
O=C([O-])CCC(O)c1ccc(OCc2ccccc2I)cc1.[Li+] (racemic) | 60 nM | 7.22 | > 100000 nM | > 100000 nM
O=C([O-])CC[C@@H](O)c1ccc(OCc2ccccc2I)cc1.[Li+] (racemic) | 22 nM | 7.68 |  | 
O=C([O-])CCC(O)c1ccc(Br)cc1.[Li+] (racemic) | 1100 nM | 5.96 |  | 
